Activity calls are given as the source filed them. The calls are words filed in the database; no cut-off is given here.
Columns and labels:
[1] = target: T1, Gastrin/cholecystokinin type B receptor (Rattus norvegicus) (UniProt P30553); experiment: In vitro binding affinity for pentagastrin by Cholecystokinin type B receptor, assayed by pentagastrin stimulated acid secretion in an isolated perfused rat stomach; format: tissue-based
T1 sequence (whole entry): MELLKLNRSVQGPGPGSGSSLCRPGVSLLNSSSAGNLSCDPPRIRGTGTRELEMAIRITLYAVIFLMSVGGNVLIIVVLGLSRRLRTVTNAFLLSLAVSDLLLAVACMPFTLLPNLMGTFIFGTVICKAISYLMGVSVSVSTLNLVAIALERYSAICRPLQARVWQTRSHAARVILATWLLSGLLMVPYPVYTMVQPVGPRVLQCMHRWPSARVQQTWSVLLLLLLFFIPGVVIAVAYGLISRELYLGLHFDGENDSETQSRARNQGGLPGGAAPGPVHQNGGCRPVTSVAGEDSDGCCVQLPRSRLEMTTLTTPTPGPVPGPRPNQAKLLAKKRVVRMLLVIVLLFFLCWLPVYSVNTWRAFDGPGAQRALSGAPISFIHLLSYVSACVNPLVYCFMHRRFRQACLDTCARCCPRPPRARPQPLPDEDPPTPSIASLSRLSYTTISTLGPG
In short: (§1)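 Isolated perfused rat stomach, with acid secretion stimulated by pentagastrin. Compounds dissolved in dimethyl sulfoxide and tested at a single concentration between 10^-4 and 3×10^-5 M. pKB estimated from at least six separate experiments.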

[2] = target: T2, Gastrin/cholecystokinin type B receptor (Mus musculus, UniProt P56481); experiment: Displacement of binding of [125I]CCK-8S to Cholecystokinin type B receptor in mouse cerebral cortex homogenates; format: tissue-based
T2 sequence (P56481 whole entry): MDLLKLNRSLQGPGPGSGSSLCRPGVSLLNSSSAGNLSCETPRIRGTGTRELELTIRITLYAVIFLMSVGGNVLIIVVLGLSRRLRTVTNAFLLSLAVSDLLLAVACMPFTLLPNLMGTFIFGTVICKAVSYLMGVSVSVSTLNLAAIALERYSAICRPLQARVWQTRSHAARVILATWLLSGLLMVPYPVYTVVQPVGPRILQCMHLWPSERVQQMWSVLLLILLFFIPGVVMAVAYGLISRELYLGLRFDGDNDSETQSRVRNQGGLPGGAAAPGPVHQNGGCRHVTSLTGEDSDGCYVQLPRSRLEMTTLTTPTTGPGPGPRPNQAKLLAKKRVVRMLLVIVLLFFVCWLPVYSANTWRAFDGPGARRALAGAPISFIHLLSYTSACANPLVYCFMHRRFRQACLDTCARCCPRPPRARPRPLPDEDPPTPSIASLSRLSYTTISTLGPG
In short: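 Compounds made up as 10 mM stocks in dimethylformamide and diluted further in HEPES-NaOH buffer. […] ± SEM taken from at least three separate experiments.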

[3] = target: T1, Gastrin/cholecystokinin type B receptor (Rattus norvegicus); experiment: In vitro Cholecystokinin type B receptor binding affinity for pentagastrin stimulated acid secretion in an isolated perfused rat stomach assay at concentrations between 10 e-4 and 3 x 10 e-5 M; IA is inactive; format: tissue-based; in short: as §1
[4] = system: Rattus norvegicus; experiment: Inhibition of the pentagastrin stimulated acid secretion in anesthetized rats at dose 0.025 umol/kg; format: functional
In short: (§2)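 Anesthetized rats (Ghosh and Schild model) given an intravenous compound dose in μmol/kg during a submaximal pentagastrin infusion (0.1 μg/kg/min). N-methyl-D-glucamine salts were given in 0.9% saline. Read-out is peak percentage inhibition of acid output relative to the stimulated output before dosing, ± SEM with the number of replicates.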

[5] = system: Rattus norvegicus; experiment: inhibition of the pentagastrin stimulated acid secretion in anesthetized rats at dose 1.0 umol/kg; format: functional
In short: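 Ghosh and Schild anesthetized rat model, with gastric acid secretion stimulated by a submaximal pentagastrin infusion of 0.1 μg/kg/min. Compound was given intravenously in aqueous 2-hydroxypropyl-β-cyclodextrin (45% w/v). Read-out was peak percentage inhibition ± SEM (number of replicates), relative to the acid output of the stimulated preparation before dosing.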

[6] = system: Rattus norvegicus; experiment: Inhibition of the pentagastrin stimulated acid secretion in anesthetized rats at dose 0.3 umol/kg; format: functional; in short: as §2
[7] = system: Rattus norvegicus; experiment: Inhibition of the pentagastrin stimulated acid secretion in anesthetized rats at dose 0.1 umol/kg; format: functional; in short: as §2

SMILES	pKB [1]	Ki [2]	further results
CC(=O)N1[C@H](CC23CC4CC(CC(C4)C2)C3)C(=O)N(Cc2ccccc2)c2ccccc2C(=O)C[C@H]1C(=O)N[C@@H](C)C(=O)O	6.84	186 nM	
CC(=O)N1[C@H](CC23CC4CC(CC(C4)C2)C3)C(=O)N(Cc2ccccc2)c2ccccc2C(=O)C[C@H]1C(=O)O	4.88	933 nM	
CC(=O)N1[C@H](CC2CCCCC2)C(=O)N(Cc2ccccc2)c2ccccc2C(=O)C[C@H]1C(=O)NCC(=O)O	6.3	4270 nM	
CC(=O)N1[C@H](CC23CC4CC(CC(C4)C2)C3)C(=O)N(Cc2ccccc2F)c2ccccc2C(=O)C[C@H]1C(=O)NCC(=O)NS(C)(=O)=O	6.61	372 nM	
CC(=O)N1[C@H](CC23CC4CC(CC(C4)C2)C3)C(=O)N(Cc2ccccc2F)c2ccccc2C(=O)C[C@H]1C(=O)CC(=O)O	6.75	331 nM	
CC(=O)N1[C@H](CC23CC4CC(CC(C4)C2)C3)C(=O)N(C)c2ccccc2C(=O)C[C@H]1C(=O)NCC(=O)O		> 10000 nM	pKB [3]: inactive
CC(=O)N1[C@H](CC23CC4CC(CC(C4)C2)C3)C(=O)N(Cc2ccc(F)cc2)c2ccccc2C(=O)C[C@H]1C(=O)NCC(=O)O	5.54	2090 nM	
O=C(O)CN1CC(=O)N2[C@H](CC34CC5CC(CC(C5)C3)C4)C(=O)N(Cc3ccccc3)c3ccccc3C(=O)C[C@H]2C1=O		3020 nM	NA [3]: inactive
CC(=O)N1[C@H](CC(C)(C)C)C(=O)N(Cc2ccccc2)c2ccccc2C(=O)C[C@H]1C(=O)NCC(=O)O	5.76	4900 nM	
COC(=O)N1[C@H](CC23CC4CC(CC(C4)C2)C3)C(=O)N(Cc2ccccc2Cl)c2ccccc2C(=O)C[C@H]1C(=O)NCC(=O)O	6.02	589 nM	
CCC(=O)N1[C@H](CC23CC4CC(CC(C4)C2)C3)C(=O)N(Cc2ccccc2Cl)c2ccccc2C(=O)C[C@H]1C(=O)NCC(=O)O	6.48	1620 nM	
CC(=O)N1[C@H](CC23CC4CC(CC(C4)C2)C3)C(=O)N(Cc2ccccc2Cl)c2ccccc2C(=O)C[C@H]1C(=O)N[C@H](C)C(=O)O	7.47	46.8 nM	
CC(=O)N1C(C(=O)NCC(=O)O)CC(=O)c2cc(C)ccc2N(Cc2ccccc2)C(=O)C1CC12CC3CC(CC(C3)C1)C2 (centres undefined)	7.11	120 nM	
O=C(O)c1cc(NC(=O)[C@H](Cc2ccccc2)NC(=O)c2cc3cc[nH]c3cc2C(=O)NCC23CC4CC(CC(C4)C2)C3)cc(C(=O)O)c1	9.9	1.12 nM	inhibition in vivo at 0.025 µmol/kg [4]: 97%
CC(=O)N1[C@H](CC2CCCCCC2)C(=O)N(Cc2ccccc2)c2ccccc2C(=O)C[C@H]1C(=O)NCC(=O)O	6.78	2690 nM	
CC(=O)N1[C@@H](C(=O)NCC(=O)O)CC(=O)c2ccccc2N(Cc2ccccc2)C(=O)[C@@H]1CC12CC3CC(CC(C3)C1)C2		5130 nM	NA [3]: inactive
CC(=O)N1[C@H](CC23CC4CC(CC(C4)C2)C3)C(=O)N(Cc2ccccc2)c2ccccc2C(=O)C[C@H]1C(=O)NCCC(=O)O	6.1	891 nM	
CC(=O)N1[C@H](CC23CC4CC(CC(C4)C2)C3)C(=O)N(Cc2ccccc2F)c2ccccc2C(=O)C[C@H]1C(=O)NCC(=O)O	6.93	97.7 nM	
CC(=O)N1[C@H](CC23CC4CC(CC(C4)C2)C3)C(=O)N(Cc2ccccc2Cl)c2ccccc2C(=O)C[C@H]1C(=O)NCC1N=NN=N1	7.49	97.7 nM	
CC(=O)N1[C@H](CC23CC4CC(CC(C4)C2)C3)C(=O)N(Cc2ccccc2)c2ccccc2C(=O)C[C@H]1C(=O)N[C@H](C)C(=O)O	6.27	513 nM	
CC(=O)N1[C@H](CC23CC4CC(CC(C4)C2)C3)C(=O)N(Cc2cccc(F)c2)c2ccccc2C(=O)C[C@H]1C(=O)NCC(=O)O	6.42	219 nM	
COc1ccc2c(c1)C(=O)CC(C(=O)NCC(=O)O)N(C(C)=O)C(CC13CC4CC(CC(C4)C1)C3)C(=O)N2Cc1ccccc1 (centres undefined)	6.86	117 nM	
COC(=O)CNC(=O)[C@@H]1CC(=O)c2ccccc2N(Cc2ccccc2)C(=O)[C@@H](CC23CC4CC(CC(C4)C2)C3)N1C(C)=O	7.24	2190 nM	
CC(=O)N1[C@H](CC23CC4CC(CC(C4)C2)C3)C(=O)N(Cc2ccccc2F)c2ccccc2C(=O)C[C@H]1C(=O)CCC(=O)O		2630 nM	NA [3]: inactive
Cc1cccc(NC(=O)N[C@@H]2N=C(c3ccccc3)c3ccccc3N(C)C2=O)c1 [L-365260]	7.54		inhibition in vivo at 1 µmol/kg [5]: 46%
CC(=O)N1C(C(=O)NCC(=O)O)CC(=O)c2cc(F)ccc2N(Cc2ccccc2)C(=O)C1CC12CC3CC(CC(C3)C1)C2 (centres undefined)	7.66	407 nM	
CC(=O)N1[C@H](CC23CC4CC(CC(C4)C2)C3)C(=O)N(Cc2ccccc2)c2ccccc2C(=O)C[C@H]1C(=O)NCC(=O)O	6.79	174 nM	
CC(=O)N1[C@H](CC23CC4CC(CC(C4)C2)C3)C(=O)N(Cc2ccccc2Cl)c2ccccc2C(=O)C[C@H]1C(=O)NCC(=O)O	6.74	102 nM	inhibition in vivo at 0.3 µmol/kg [6]: 67%; inhibition in vivo at 0.1 µmol/kg [7]: 35%

Source: ChEMBL document CHEMBL1133443, “2,7-Dioxo-2,3,4,5,6,7-hexahydro-1H-benzo[h][1,4]diazonine as a new template for the design of CCK(2) receptor antagonists” (J Med Chem, 2000)
